Laboratory results published in ChEMBL document CHEMBL5029150, “Controlling Intramolecular Interactions in the Design of Selective, High-Affinity Ligands for the CREBBP Bromodomain” (J Med Chem, 2021).
Calls of active or inactive are those of the source. The rule behind the calls is not given here.

Columns and labels:
[1] = molecular target: T1, Transcription intermediary factor 1-alpha (Homo sapiens) (UniProt O15164); assay: Binding affinity to human TRIM24 assessed as dissociation constant up to 1 uM by BROMOscan assay; conditions: dose microM <=1
T1 sequence (whole entry): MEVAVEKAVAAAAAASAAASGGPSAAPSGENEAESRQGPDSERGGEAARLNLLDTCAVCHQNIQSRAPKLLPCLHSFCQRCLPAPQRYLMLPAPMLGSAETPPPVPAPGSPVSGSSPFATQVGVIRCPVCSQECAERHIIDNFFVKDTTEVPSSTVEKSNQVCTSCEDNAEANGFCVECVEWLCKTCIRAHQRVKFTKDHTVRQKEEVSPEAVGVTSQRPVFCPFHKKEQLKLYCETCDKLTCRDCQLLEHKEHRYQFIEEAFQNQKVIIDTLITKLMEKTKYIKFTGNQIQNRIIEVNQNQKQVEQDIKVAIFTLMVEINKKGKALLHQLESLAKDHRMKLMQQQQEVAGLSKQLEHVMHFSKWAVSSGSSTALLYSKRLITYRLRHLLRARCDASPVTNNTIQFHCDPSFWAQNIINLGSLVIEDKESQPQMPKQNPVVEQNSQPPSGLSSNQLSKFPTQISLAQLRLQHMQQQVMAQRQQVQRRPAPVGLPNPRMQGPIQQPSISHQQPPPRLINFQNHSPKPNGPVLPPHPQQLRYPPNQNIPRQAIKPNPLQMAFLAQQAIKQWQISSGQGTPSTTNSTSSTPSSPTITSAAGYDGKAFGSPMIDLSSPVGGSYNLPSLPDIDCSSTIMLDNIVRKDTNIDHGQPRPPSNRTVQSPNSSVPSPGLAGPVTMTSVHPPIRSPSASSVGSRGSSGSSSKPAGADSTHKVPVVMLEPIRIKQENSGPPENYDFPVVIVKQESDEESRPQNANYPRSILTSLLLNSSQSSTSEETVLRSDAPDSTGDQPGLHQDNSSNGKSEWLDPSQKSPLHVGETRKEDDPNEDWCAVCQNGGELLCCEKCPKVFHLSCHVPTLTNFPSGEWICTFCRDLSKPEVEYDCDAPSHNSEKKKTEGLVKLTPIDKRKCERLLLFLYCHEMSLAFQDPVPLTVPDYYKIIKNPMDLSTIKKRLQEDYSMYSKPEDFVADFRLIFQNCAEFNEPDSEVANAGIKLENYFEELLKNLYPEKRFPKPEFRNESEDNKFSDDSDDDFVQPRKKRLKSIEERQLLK
Outline: (§1)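 BROMOscan competition binding panel of 12 phylogenetically diverse bromodomains, including the CREBBP and EP300 bromodomains.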

[2] = molecular target: SWI/SNF-related matrix-associated actin-dependent regulator of chromatin subfamily A member 4 (Homo sapiens) (UniProt P51532); assay: Binding affinity to human SMARCA4 assessed as dissociation constant up to 1 uM by BROMOscan assay; conditions: dose microM <=1; outline: as §1
SWI/SNF-related matrix-associated actin-dependent regulator of chromatin subfamily A member 4 (Homo sapiens), sequence (P51532 whole entry, the tested form may be a part): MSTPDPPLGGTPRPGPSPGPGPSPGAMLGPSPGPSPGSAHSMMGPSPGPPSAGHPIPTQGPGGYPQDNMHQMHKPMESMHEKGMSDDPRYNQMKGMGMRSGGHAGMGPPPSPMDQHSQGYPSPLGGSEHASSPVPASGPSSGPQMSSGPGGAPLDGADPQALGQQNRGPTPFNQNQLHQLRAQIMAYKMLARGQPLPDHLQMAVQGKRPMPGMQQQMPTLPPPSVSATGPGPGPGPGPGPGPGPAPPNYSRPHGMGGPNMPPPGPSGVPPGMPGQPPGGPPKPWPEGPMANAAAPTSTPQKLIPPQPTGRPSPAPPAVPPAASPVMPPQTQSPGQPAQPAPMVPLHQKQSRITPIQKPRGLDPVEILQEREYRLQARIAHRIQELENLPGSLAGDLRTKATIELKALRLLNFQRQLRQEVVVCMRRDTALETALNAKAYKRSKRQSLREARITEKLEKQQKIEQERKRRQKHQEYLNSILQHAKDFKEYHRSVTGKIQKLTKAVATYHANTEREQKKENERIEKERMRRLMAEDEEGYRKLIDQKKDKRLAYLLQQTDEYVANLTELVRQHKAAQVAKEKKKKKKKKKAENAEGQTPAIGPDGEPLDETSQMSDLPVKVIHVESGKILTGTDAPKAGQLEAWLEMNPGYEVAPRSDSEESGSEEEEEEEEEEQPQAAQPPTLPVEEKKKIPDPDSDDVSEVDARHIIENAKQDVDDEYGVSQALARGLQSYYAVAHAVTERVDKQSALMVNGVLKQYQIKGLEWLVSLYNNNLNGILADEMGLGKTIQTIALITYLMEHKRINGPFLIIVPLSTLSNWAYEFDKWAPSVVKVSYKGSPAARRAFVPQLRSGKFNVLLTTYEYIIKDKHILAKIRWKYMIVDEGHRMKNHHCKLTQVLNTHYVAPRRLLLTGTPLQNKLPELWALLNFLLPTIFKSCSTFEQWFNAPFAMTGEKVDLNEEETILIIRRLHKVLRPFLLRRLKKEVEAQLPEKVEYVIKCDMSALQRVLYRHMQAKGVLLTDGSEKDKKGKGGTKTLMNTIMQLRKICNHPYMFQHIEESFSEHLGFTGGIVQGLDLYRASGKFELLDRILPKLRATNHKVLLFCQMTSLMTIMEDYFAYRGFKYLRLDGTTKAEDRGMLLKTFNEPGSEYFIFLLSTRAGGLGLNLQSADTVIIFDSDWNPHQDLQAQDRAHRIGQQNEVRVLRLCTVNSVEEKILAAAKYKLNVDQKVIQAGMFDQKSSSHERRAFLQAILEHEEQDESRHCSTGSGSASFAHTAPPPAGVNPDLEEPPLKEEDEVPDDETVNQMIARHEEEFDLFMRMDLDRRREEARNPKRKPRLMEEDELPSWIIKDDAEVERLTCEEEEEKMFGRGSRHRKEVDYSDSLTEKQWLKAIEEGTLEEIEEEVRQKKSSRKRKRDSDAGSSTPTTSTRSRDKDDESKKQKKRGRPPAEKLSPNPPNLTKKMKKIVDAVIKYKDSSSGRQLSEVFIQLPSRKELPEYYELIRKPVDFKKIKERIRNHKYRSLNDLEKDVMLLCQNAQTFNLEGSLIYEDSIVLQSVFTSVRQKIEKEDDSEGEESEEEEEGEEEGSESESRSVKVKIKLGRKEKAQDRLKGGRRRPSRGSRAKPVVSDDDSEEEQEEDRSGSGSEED

[3] = molecular target: T2, ATPase family AAA domain-containing protein 2B (Homo sapiens) (UniProt Q9ULI0); assay: Binding affinity to human ATAD2B assessed as dissociation constant up to 1 uM by BROMOscan assay; conditions: dose microM <=1; outline: as §1
T2 sequence (whole entry): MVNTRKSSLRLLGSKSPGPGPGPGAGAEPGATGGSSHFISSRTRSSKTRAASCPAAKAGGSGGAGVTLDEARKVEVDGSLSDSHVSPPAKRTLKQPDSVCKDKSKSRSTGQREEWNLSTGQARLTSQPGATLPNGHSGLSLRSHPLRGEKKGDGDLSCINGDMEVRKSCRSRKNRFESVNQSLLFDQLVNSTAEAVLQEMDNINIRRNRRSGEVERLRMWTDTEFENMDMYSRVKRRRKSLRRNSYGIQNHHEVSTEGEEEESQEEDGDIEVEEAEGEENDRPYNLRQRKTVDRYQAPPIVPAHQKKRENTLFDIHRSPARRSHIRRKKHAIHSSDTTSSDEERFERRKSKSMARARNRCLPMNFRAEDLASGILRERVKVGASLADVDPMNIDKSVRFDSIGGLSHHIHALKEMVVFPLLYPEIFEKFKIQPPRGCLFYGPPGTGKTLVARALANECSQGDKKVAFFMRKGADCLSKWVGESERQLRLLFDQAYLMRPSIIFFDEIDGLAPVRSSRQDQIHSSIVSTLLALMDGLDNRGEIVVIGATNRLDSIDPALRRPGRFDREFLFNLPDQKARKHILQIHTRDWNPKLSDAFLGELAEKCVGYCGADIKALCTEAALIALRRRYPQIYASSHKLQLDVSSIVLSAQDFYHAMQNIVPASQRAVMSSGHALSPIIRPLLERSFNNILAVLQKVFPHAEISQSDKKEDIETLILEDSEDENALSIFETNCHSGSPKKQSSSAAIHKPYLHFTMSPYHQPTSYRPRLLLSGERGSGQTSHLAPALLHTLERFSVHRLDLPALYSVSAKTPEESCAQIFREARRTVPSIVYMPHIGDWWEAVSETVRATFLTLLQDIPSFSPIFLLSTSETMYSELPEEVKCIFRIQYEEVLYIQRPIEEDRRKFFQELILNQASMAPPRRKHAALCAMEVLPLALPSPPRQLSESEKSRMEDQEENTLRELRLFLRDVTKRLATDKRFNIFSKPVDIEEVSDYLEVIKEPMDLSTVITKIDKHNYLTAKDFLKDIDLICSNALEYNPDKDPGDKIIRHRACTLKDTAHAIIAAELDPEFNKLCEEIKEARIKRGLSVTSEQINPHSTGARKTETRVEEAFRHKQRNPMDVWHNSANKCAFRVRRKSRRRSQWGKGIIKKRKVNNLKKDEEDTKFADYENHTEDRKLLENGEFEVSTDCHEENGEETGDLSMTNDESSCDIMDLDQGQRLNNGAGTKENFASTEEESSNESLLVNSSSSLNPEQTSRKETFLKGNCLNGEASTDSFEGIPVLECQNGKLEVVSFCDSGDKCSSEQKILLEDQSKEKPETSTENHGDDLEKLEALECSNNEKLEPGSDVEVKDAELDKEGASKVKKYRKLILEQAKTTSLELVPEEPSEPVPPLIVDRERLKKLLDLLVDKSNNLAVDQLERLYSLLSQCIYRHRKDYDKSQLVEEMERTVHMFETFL

[4] = molecular target: CREB-binding protein/Histone acetyltransferase p300 (Homo sapiens) (UniProt Q09472+Q92793); assay: Inhibition of CREBBP/EP300 in human HCT-116 cells assessed as reduction in H3K27Ac at 10 uM for 6 hrs by Western blot analysis; type: cell-based
Outline: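 HCT116 human colorectal cancer cells were exposed to ligand at 10 μM for 6, 16 or 24 h. c-Myc, H3K18Ac and H3K27Ac levels were read by western blot, with acetylation marks expressed relative to the t = 0 level.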

[5] = molecular target: Bromodomain-containing protein 2 (Homo sapiens) (UniProt P25440); assay: Binding affinity to human BRD2 bromodomain 1 assessed as dissociation constant up to 1 uM by BROMOscan assay; conditions: dose microM <=1; outline: as §1
Bromodomain-containing protein 2 (Homo sapiens), sequence (P25440 whole entry, looked up): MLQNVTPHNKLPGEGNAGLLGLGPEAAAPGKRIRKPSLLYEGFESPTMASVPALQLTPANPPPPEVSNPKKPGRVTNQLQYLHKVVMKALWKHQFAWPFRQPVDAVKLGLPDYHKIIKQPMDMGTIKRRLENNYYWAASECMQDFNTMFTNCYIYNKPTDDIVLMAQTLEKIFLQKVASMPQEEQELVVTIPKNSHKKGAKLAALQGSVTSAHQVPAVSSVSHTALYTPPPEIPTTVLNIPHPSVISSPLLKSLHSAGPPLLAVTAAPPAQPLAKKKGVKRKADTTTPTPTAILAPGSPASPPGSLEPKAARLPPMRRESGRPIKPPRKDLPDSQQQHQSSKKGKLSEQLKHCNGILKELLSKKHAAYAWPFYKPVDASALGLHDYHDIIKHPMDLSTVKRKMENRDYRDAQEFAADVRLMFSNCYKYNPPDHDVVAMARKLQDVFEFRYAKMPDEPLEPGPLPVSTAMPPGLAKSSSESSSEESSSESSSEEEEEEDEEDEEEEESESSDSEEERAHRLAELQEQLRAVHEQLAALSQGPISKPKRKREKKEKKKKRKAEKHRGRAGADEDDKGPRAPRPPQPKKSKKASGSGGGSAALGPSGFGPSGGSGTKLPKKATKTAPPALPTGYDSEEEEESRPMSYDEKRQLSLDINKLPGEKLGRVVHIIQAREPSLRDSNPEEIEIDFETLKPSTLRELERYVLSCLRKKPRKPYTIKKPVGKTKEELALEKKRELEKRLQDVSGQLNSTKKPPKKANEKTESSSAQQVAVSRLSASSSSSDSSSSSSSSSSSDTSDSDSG

[6] = molecular target: Histone acetyltransferase KAT2B (Homo sapiens) (UniProt Q92831); assay: Binding affinity to human PCAF assessed as dissociation constant up to 1 uM by BROMOscan assay; conditions: dose microM <=1; outline: as §1
Histone acetyltransferase KAT2B (Homo sapiens), sequence (Q92831 whole entry, looked up): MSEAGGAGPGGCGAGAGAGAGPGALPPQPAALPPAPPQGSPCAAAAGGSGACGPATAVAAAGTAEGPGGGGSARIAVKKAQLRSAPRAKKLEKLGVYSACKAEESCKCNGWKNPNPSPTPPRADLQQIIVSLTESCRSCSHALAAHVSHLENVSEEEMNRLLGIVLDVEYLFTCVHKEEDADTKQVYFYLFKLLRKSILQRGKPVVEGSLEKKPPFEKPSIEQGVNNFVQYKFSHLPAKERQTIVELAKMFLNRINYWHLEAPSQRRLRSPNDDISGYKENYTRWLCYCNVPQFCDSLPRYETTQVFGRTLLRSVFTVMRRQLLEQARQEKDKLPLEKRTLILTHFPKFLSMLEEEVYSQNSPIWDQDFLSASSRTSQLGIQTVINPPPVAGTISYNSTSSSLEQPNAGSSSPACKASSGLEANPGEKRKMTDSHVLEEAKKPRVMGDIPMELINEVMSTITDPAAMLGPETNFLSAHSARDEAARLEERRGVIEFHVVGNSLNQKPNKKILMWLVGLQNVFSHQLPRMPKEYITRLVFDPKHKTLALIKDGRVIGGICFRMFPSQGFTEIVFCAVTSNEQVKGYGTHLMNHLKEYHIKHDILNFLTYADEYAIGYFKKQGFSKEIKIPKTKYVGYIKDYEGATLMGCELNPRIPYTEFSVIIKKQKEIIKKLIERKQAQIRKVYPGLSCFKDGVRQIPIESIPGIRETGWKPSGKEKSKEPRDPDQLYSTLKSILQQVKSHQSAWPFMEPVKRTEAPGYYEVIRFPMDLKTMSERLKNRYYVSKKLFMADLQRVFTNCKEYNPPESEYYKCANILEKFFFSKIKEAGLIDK

Q: What does the source list for `COc1ccc2c(c1)N(CCC/C=C/c1cccc3c1N[C@H](C)CC(=O)N3)CCC2`?
A: Activity [1]: inactive; Activity [2]: inactive; Activity [3]: inactive; inhibition [4]: 70%; Activity [5]: inactive; Activity [6]: inactive

Q: Which Activity [1] does the source give for `COc1ccc2c(c1)N(CCC/C=C/c1cccc3c1N[C@@H](C)CC(=O)N3)CCC2` here?
A: inactive

Q: What about the Activity [2] of the same compound?
A: inactive

Q: What about the Activity [3] of the same compound?
A: inactive

Q: And the Activity [5]?
A: inactive

Q: And the Activity [6]?
A: inactive
